Screens as filed in PubChem.
Compounds with a hit are over-represented: about 3.3% of the library has one in this group of screens.
PglD DTNB: blocks C. jejuni PglD acetyltransferase activity; purified PglD enzyme, DTNB colorimetric CoA detection; inhibition, % at 12.5 µM; 0.098% of 360,000 active; in the data active = inhibition above about 16%, passing the limit was not always enough; inconclusive = no clear call, values can overlap the other calls
FGF22 binding: FGF22 (human) thermal shift binding | 1.5% of 340,000 active | Q9HCT0 | recombinant FGF22 thermal shift, SYPRO orange fluorescence; percent of sucrose octasulfate shift, DMSO zero | activity (Tm shift, normalised), % at 9.99 µM;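 active = mean Tm shift, scaled 0 neutral to 100 positive control, at about 1.3% or above, every replicate too, limit read from the data; inconclusive = no clear call, values can overlap the other calls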
DENV2 CPE rescue: DENV2-induced cell death inhibition | DENV2-infected cells, cytopathic effect rescue, plate reader | CPE inhibition, % at 9.99 µM | 1.7% of 350,000 active | AID 651640; in the data active = CPE inhibition above about 20%, passing the limit was not always enough; inconclusive = no clear call, values can overlap the other calls; tested in BHK-21 cells
C2C12 statin: suppression of simvastatin myotoxicity | AID 602340 | rescue of ATP level, % at 7.49 µM | C2C12 myotubes + simvastatin, ATP luminescence, 48 h; scaled: DMSO 0, geranylgeraniol control 100 | 0.78% of 330,000 active;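 active = mean ATP rescue above about 67%, or every replicate alone reaching that limit, limit read from the data, passing the limit was not always enough; inconclusive = no clear call, values can overlap the other calls; inactive = mean under the limit and some replicate under it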;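 note: myotubes were challenged with 10 µM simvastatin during compound exposure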
E-sel inducer: induces E-selectin expression in human endothelial cells | P16581 | HUVEC E-selectin immunofluorescence imaging; normalized: neutral wells 0, TNF-alpha wells 100 | activation, % at 7.58 µM | 0.37% of 260,000 active;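 active = mean E-selectin-positive cell signal at least 10% of the positive control, reached in at least 60% of replicates, without over 20% cell loss; inconclusive = no rule given, readout overlaps actives, possibly toxicity-flagged; inactive = the rest, including those meeting only one limit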
Target sequence (P16581 whole entry, looked up): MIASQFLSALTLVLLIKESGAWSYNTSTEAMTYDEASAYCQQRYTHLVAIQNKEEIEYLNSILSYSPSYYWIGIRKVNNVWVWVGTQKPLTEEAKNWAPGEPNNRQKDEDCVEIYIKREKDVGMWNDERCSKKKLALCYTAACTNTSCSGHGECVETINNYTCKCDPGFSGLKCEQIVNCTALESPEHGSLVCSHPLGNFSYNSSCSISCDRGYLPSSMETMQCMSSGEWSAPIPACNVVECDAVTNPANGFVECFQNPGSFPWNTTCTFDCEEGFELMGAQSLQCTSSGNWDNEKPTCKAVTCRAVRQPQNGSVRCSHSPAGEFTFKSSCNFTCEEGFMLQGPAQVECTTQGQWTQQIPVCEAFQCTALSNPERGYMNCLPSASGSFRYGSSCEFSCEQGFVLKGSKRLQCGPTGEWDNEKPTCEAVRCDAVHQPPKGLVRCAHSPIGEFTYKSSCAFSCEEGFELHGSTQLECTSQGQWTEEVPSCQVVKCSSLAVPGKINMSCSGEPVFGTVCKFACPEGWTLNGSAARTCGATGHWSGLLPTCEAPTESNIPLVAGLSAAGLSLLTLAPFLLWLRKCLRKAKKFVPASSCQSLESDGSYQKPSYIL
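Test system – human umbilical vein endothelial cells (HUVEC), E-selectin induction · Input – 3,000 HUVEC seeded per well · Buffer or medium – EGM-2, gelatin · Compound dosing – single-point compound dose · Detection – immunofluorescence imaging · Measure – percent E-selectin-positive cells · Controls – TNF-alpha high, DMSO low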
XiGFP reactiv: activators of X-chromosome reactivation in mouse fibroblasts. AID 743238. XiGFP mouse fibroblasts, % GFP-positive cells imaging, 3 d; cells co-treated with 5-aza-dC sensitizer; scaled so ellipticine positive control = 100%. activation, % at 7.58 µM. 0.055% of 360,000 active;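 active = mean normalized replicate activation at least 10% and every replicate at or above 10%; inconclusive = only one of the two criteria met; inactive = mean below 10% and not all replicates reach 10%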
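Material: SV40-immortalized XiGFP fibroblast cells, line 68-5-11 | Buffer or medium: DMEM containing 5-aza-dC | Dosing: One concentration, pinned | Times: 3 d treatment, 15 min room-temperature fixation | Controls: Ellipticine 6 µM positive control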
Each line names hits and unclear results; the compound was inactive in the other large screens; ! = not active in a repeat.

Cc1cc([N+](=O)[O-])nn1CC(=O)NCCCN1CCOCC1	E-sel inducer 27
COc1cc2c3c(c1)C1(C(=O)N3C(C)(C)C=C2C)C(C#N)=C(N)Oc2cc(C)oc(=O)c21 (stereo not given)	C2C12 statin 114 (no result: FGF22 binding, DENV2 CPE rescue, E-sel inducer, XiGFP reactiv)
COc1ccc2c3c([nH]c2c1)[C@H](CO)N(S(C)(=O)=O)CC31CCN(C(=O)Nc2ccccc2)CC1	none (no result: PglD DTNB, FGF22 binding, DENV2 CPE rescue, C2C12 statin, E-sel inducer)
CC(CN1C(C)CCCC1C)OC(=O)c1ccc(Cl)cc1 (stereo not given)	FGF22 binding 44.1 (no result: PglD DTNB, C2C12 statin, E-sel inducer)
O=C(CNCc1ccccc1)Nc1ccccc1-c1ccccc1	FGF22 binding 44 (no result: PglD DTNB, C2C12 statin, E-sel inducer)
COCCNC(=O)c1c(CS(=O)(=O)c2ccccc2)noc1C(=O)NCc1ccccc1	C2C12 statin 96
C[C@@H]1CCCCO[C@@H](CN(C)Cc2ccc3c(c2)OCO3)[C@H](C)CN([C@@H](C)CO)C(=O)c2cc(NS(=O)(=O)c3cccs3)ccc2O1	DENV2 CPE rescue 112! (no result: C2C12 statin)
c1ccc(-c2cc3c(N4CCN(c5ncccn5)CC4)ncnc3s2)cc1	FGF22 binding 44 (no result: PglD DTNB, C2C12 statin)
CC(NC(=O)c1ccccc1)C(=O)N/N=C/c1ccc(O)cc1 (stereo not given)	none (no result: E-sel inducer)
CCC(=O)N1C[C@@H](C)[C@H](OC)CN(C)C(=O)c2cc(NC(=O)C3CCCCC3)ccc2OC[C@@H]1C	none
CCCC(=O)Nc1ccc2c(c1)OC[C@@H](C)N(Cc1ccncc1)C[C@H](C)[C@@H](OC)CN(C)C2=O	DENV2 CPE rescue 25
Cn1cc(CC(=O)Nc2ccc(Nc3cccnc3)cc2)c2ccccc21	DENV2 CPE rescue 54 (no result: PglD DTNB, C2C12 statin)
COCCCN=C1NN=C(c2cc(C)n(Cc3ccccc3Cl)c2C)CS1	FGF22 binding 43.1 (no result: PglD DTNB, C2C12 statin)
O=C(CNC(=O)c1ccccc1)OCC(=O)N1N=C(c2ccc(Cl)cc2)CC1c1ccco1 (stereo not given)	FGF22 binding 43.0 (no result: PglD DTNB, C2C12 statin)
COC(=O)C[C@H]1CC[C@@H]2[C@H](COc3ccc(NC(=O)c4cc(C)on4)cc3C(=O)N2C)O1	none
Cc1ccc(S(=O)(=O)N[C@@H]2CC[C@@H](CCNC(=O)C3CC3)O[C@H]2CO)cc1	none
Oc1ccc(/C=N/NC(=S)Nc2cccnc2)cc1	FGF22 binding 1.5 (no result: PglD DTNB, C2C12 statin)
S=C(NCc1ccccc1Cl)NC1CCCC1	FGF22 binding 43
C[C@H]1CN(C)C(=O)c2cc([N+](=O)[O-])ccc2O[C@H]1CN(C)C(=O)OC(C)(C)C	none (no result: PglD DTNB, FGF22 binding, DENV2 CPE rescue, C2C12 statin, E-sel inducer)
Cc1ccc(-c2ccc([C@H]3[C@@H](CO)N4C(=O)CN(C(=O)Nc5cccc(F)c5)C[C@H]34)cc2)cc1	DENV2 CPE rescue inconclusive (no result: PglD DTNB, FGF22 binding, C2C12 statin)
Cc1noc(C)c1S(=O)(=O)Nc1ccc2c(c1)CC(=O)N([C@H](C)CO)C[C@@H](C)[C@@H](CN(C)Cc1ccc(Cl)c(Cl)c1)O2	C2C12 statin 96.9
CCOc1ccc(CN(C)CC(=O)Nc2cc(OC)c([N+](=O)[O-])cc2C)cc1	none (no result: C2C12 statin)
C[C@@H]1CN([C@H](C)CO)C(=O)Cc2cc(NC(=O)Cc3ccccc3)ccc2O[C@@H]1CN(C)Cc1ccc(C(F)(F)F)cc1	none
C[C@@H]1CN([C@H](C)CO)C(=O)c2cc(C3=CCCC3)cnc2O[C@H]1CN(C)Cc1cccnc1	none
O=C(Nc1ccccc1N1CCCC1)c1ccc([N+](=O)[O-])cc1Cl	FGF22 binding 44 (no result: PglD DTNB, C2C12 statin, E-sel inducer)
Cc1ccc(S(=O)(=O)N[C@@H]2CC[C@@H](CCNC(=O)C3CCOCC3)O[C@H]2CO)cc1	DENV2 CPE rescue 21
CCCN(C)C[C@H]1Oc2ncc(-c3ccccc3F)cc2C(=O)N([C@@H](C)CO)C[C@H]1C	none
C/C(=N\NC(=O)COc1ccc(C)cc1Br)c1cc([N+](=O)[O-])cs1	FGF22 binding 43 (no result: E-sel inducer)
COc1ccc(OCC(O)CN(CCO)CC(O)Cn2ccc3ccccc32)cc1 (stereo not given)	FGF22 binding 43 (no result: E-sel inducer)
